In ChEMBL document CHEMBL3352336, “Discovery libraries targeting the major enzyme classes: the serine hydrolases” (Bioorg Med Chem Lett, 2014) one finds Retention_time and Ki data, which are given here for ten compounds.

A short description of series [1]: Retention time of the compound. It counts as physicochemical.
Series [2] has as its target T1, Fatty-acid amide hydrolase 1 (Rattus norvegicus, UniProt P97612).
T1 sequence (P97612 whole entry): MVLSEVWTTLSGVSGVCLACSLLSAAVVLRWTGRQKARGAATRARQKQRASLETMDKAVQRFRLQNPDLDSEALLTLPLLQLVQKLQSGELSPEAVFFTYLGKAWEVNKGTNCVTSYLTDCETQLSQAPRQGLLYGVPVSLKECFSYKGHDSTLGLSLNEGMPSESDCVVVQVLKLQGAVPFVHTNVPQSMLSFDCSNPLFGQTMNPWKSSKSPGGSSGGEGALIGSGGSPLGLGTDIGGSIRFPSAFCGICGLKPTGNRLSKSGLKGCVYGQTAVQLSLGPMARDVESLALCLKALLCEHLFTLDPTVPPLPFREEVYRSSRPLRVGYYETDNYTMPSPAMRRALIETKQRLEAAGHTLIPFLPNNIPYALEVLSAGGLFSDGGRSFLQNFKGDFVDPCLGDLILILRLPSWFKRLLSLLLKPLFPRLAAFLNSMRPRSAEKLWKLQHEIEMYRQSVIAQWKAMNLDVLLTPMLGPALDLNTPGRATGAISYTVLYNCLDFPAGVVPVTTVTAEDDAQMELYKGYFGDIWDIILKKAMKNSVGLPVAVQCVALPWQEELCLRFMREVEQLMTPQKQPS
Nature of the series: Irreversible inhibition of recombinant rat FAAH preincubated for 3 hrs. The method in brief: (§1)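 Recombinant FAAH (rFAAH) was preincubated with the inhibitor for 3 h before activity was measured. Results are reported as an apparent Ki in nM.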

Series [3] deals with T1, Fatty-acid amide hydrolase 1. Nature of the series: Inhibition of recombinant rat FAAH preincubated for 3 hrs. The essentials:
as §1

Consider `N#Cc1cnn(C(=O)N2CCN(Cc3ccc4ccccc4c3)CC2)c1`, for which the Retention_time in series [1] was found to be 3.915 min. Also, in series [2], the Ki is 0.16 nM.

For the compound `Cc1cnn(C(=O)N2CCN(Cc3ccc(Oc4ccccc4)cc3)CC2)c1`, the Retention_time in series [1] is listed as 3.987 min. For the same compound, the Ki in series [2] was determined as 210 nM.

As for `N#Cc1cnn(C(=O)N2CCN(Cc3ccc(Oc4ccccc4)cc3)CC2)c1`, the Retention_time in series [1] came out at 3.927 min. Also, the Ki in series [2] amounted to 0.1 nM.

On to `O=C(N1CCN(Cc2ccc3ccccc3c2)CC1)n1cc(I)cn1`, for which the Retention_time in series [1] was found to be 3.844 min. In series [2], the Ki was 0.29 nM.

`Cc1cnn(C(=O)N2CCN(Cc3ccc4ccccc4c3)CC2)c1` displayed a Retention_time in series [1] of 3.896 min. Besides, the Ki in series [2] amounted to 130 nM.

For the compound `O=C(N1CCN(Cc2ccc3ccccc3c2)CC1)n1cc(Br)cn1`, the Retention_time in series [1] came to 3.989 min. For the same compound, the Ki in series [2] was 0.47 nM.

In turn, `O=C(N1CCN(Cc2ccc(Oc3ccccc3)cc2)CC1)n1cccn1` yielded a Retention_time in series [1] of 3.893 min. Besides, in series [2], the Ki stood at 9.2 nM.

As for `O=C(N1CCN(Cc2ccc3ccccc3c2)CC1)n1cccn1`, the Retention_time in series [1] is listed as 3.791 min. The Ki in series [2] came out at 9.8 nM.

Compound `COC(=O)c1cnn(C(=O)N2CCN(Cc3ccc4ccccc4c3)CC2)c1` returned a Retention_time in series [1] of 3.999 min. Besides, the Ki in series [2] is 0.36 nM.

On to `O=C(OCCCCc1ccccc1)n1cccn1`, for which the Retention_time in series [1] was determined as 3.779 min. Further, in series [3], the Ki turned out to be 710 nM.
